In article PMC8851455 (ACS Omega, 2022):
Like-named read-outs stand apart in the source and are kept apart here.

Assays:
[1] = tested on: MCF-7 cells; assay: MCF-7 cell proliferation assay; type: cell-based, human
Outline: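 MCF-7 cells exposed to test compound or E2 at six concentrations from 10–12 to 10–7 M in EA-free medium. Proliferation read as MTT product absorbance at 570 nm. Three independent trials, each in triplicate. % RME2 = 100 × (OD test − OD VC)/(max OD E2 − OD VC). EC50 from curve fitting. EEF = EC50 of E2/EC50 of sample. One-way ANOVA with Dunnett's test versus E2 at each concentration.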

[2] = tested on: chicken embryo; assay: Chicken embryonic assay; type: in vivo; conditions: egg injection, day 18
[3] = tested on: S. typhimurium TA98; assay: Ames test, strain TA98; type: cell-based, Salmonella typhimurium
[4] = tested on: S. typhimurium; conditions: at 12.1 to 147.8 nmol/plate; cited from earlier work
[5] = tested on: S. typhimurium TA102
[6] = tested on: chicken fetal liver; assay: TBARs level; type: in vivo; conditions: higher dose (0.5 mM: 450–500 μg/kg)
[7] = tested on: S. typhimurium TA100; assay: Ames test, strain TA100; type: cell-based, Salmonella typhimurium
[8] = tested on: MCF-7 cells; conditions: at 0.001–1 μM when tested from 0.001 to 50 μM; cited from earlier work
[9] = tested on: S. typhimurium tester strains (TA98, TA100, and TA102); assay: Ames test, overall over three strains; type: cell-based, Salmonella typhimurium; conditions: 5 × 10^–5 to 50 pmol/plate, with or without S9
[10] = higher dose (0.5 mM: 450–500 μg/kg; E2 0.1 mM: 91 μg/kg)
[11] = lower dose (0.05 mM: 45–50 μg/kg; E2 0.01 mM: 9.1 μg/kg)
[12] = TA102 +S9, 5 × 10^–2 pmol/plate
[13] = TA102 +S9, 5 × 10^–3 pmol/plate
[14] = TA102 +S9, 5 × 10^–4 pmol/plate
[15] = TA102 +S9, 5 × 10^–5 pmol/plate
[16] = TA102 -S9, 5 × 10^–3 pmol/plate
[17] = TA102 -S9, 5 × 10^–4 pmol/plate
[18] = TA102 -S9, 5 × 10^–5 pmol/plate
[19] = TA100 +S9, 5 × 10^–2 pmol/plate
[20] = TA100 +S9, 5 × 10^–3 pmol/plate
[21] = TA100 +S9, 5 × 10^–4 pmol/plate
[22] = TA100 +S9, 5 × 10^–5 pmol/plate
[23] = TA100 -S9, 5 × 10^–2 pmol/plate
[24] = TA100 -S9, 5 × 10^–3 pmol/plate
[25] = TA100 -S9, 5 × 10^–4 pmol/plate
[26] = TA100 -S9, 5 × 10^–5 pmol/plate

SMILES: O=c1c(O)c(-c2ccc(O)c(O)c2)oc2cc(O)cc(O)c12 [quercetin]
- % RME2, no detectable EA ([1]; all test concentrations except 10^–11 M, VC + 3 SD = 18%): < 18%
- max % RME2 ([1]; highest % RME2 (relative maximum % E2) in test range 10^–12–10^–7 M): 22%
- LSI (liver somatic index) [2, 10]: 1.85 ± 0.21%
- REEW (ratio of embryo to egg weight) [2, 10]: 0.43 ± 0.057
- mortality rate [2, 10]: 12.5%
- number of dead chicken embryo [2, 10]: 1
- weights: embryo [2, 10]: 24.06 ± 2.35 g
- weights: heart [2, 10]: 0.21 ± 0.05 g
- weights: liver [2, 10]: 0.44 ± 0.01 g
- LSI (liver somatic index) [2, 11]: 2.52 ± 0.34%
- REEW (ratio of embryo to egg weight) [2, 11]: 0.41 ± 0.035
- malformation rate [2, 11]: 0.0%
- mortality rate [2, 11]: 25.0%
- number of dead chicken embryo [2, 11]: 2
- number of malformation chicken embryo [2, 11]: 0
- weights: embryo [2, 11]: 22.11 ± 2.26 g
- weights: heart [2, 11]: 0.20 ± 0.02 g
- weights: liver [2, 11]: 0.56 ± 0.13 g
- MI ([3]; TA98 +S9, 0.5 pmol/plate): 1.1
- number of revertants/plate (M ± SD) ([3]; TA98 +S9, 0.5 pmol/plate): 25 ± 13 revertants/plate
- MI ([3]; TA98 +S9, 5 pmol/plate): 0.8
- number of revertants/plate (M ± SD) ([3]; TA98 +S9, 5 pmol/plate): 19 ± 10 revertants/plate
- MI ([3]; TA98 +S9, 50 pmol/plate): 0.8
- number of revertants/plate (M ± SD) ([3]; TA98 +S9, 50 pmol/plate): 18 ± 13 revertants/plate
- MI ([3]; TA98 +S9, 5 × 10^–2 pmol/plate): 1.0
- number of revertants/plate (M ± SD) ([3]; TA98 +S9, 5 × 10^–2 pmol/plate): 23 ± 17 revertants/plate
- MI ([3]; TA98 +S9, 5 × 10^–3 pmol/plate): 1.2
- number of revertants/plate (M ± SD) ([3]; TA98 +S9, 5 × 10^–3 pmol/plate): 27 ± 16 revertants/plate
- MI ([3]; TA98 +S9, 5 × 10^–4 pmol/plate): 0.8
- number of revertants/plate (M ± SD) ([3]; TA98 +S9, 5 × 10^–4 pmol/plate): 18 ± 13 revertants/plate
- MI ([3]; TA98 +S9, 5 × 10^–5 pmol/plate): 0.7
- number of revertants/plate (M ± SD) ([3]; TA98 +S9, 5 × 10^–5 pmol/plate): 17 ± 8 revertants/plate
- MI ([3]; TA98 -S9, 0.5 pmol/plate): 1.3
- number of revertants/plate (M ± SD) ([3]; TA98 -S9, 0.5 pmol/plate): 28 ± 1 revertants/plate
- MI ([3]; TA98 -S9, 5 pmol/plate): 1.2
- number of revertants/plate (M ± SD) ([3]; TA98 -S9, 5 pmol/plate): 27 ± 11 revertants/plate
- MI ([3]; TA98 -S9, 50 pmol/plate): 1.3
- number of revertants/plate (M ± SD) ([3]; TA98 -S9, 50 pmol/plate): 30 ± 2 revertants/plate
- MI ([3]; TA98 -S9, 5 × 10^–2 pmol/plate): 0.8
- number of revertants/plate (M ± SD) ([3]; TA98 -S9, 5 × 10^–2 pmol/plate): 19 ± 6 revertants/plate
- MI ([3]; TA98 -S9, 5 × 10^–3 pmol/plate): 1.4
- number of revertants/plate (M ± SD) ([3]; TA98 -S9, 5 × 10^–3 pmol/plate): 31 ± 6 revertants/plate
- MI ([3]; TA98 -S9, 5 × 10^–4 pmol/plate): 1.2
- number of revertants/plate (M ± SD) ([3]; TA98 -S9, 5 × 10^–4 pmol/plate): 27 ± 3 revertants/plate
- MI ([3]; TA98 -S9, 5 × 10^–5 pmol/plate): 1.1
- number of revertants/plate (M ± SD) ([3]; TA98 -S9, 5 × 10^–5 pmol/plate): 25 ± 2 revertants/plate
- mutagenicity in TA98, TA100, and TA102 [4]: showed mutagenicity
- MI ([5]; TA102 +S9, 0.5 pmol/plate): 1.1
- number of revertants/plate (M ± SD) ([5]; TA102 +S9, 0.5 pmol/plate): 326 ± 19 revertants/plate
- MI ([5]; TA102 +S9, 5 pmol/plate): 0.9
- number of revertants/plate (M ± SD) ([5]; TA102 +S9, 5 pmol/plate): 279 ± 21 revertants/plate
- MI ([5]; TA102 +S9, 50 pmol/plate): 1.0
- number of revertants/plate (M ± SD) ([5]; TA102 +S9, 50 pmol/plate): 310 ± 31 revertants/plate
- MI [5, 12]: 1.1
- number of revertants/plate (M ± SD) [5, 12]: 337 ± 7 revertants/plate
- MI [5, 13]: 1.2
- number of revertants/plate (M ± SD) [5, 13]: 369 ± 13 revertants/plate
- MI [5, 14]: 1.0
- number of revertants/plate (M ± SD) [5, 14]: 312 ± 16 revertants/plate
- MI [5, 15]: 0.9
- number of revertants/plate (M ± SD) [5, 15]: 291 ± 11 revertants/plate
- MI ([5]; TA102 -S9, 0.5 pmol/plate): 1.0
- number of revertants/plate (M ± SD) ([5]; TA102 -S9, 0.5 pmol/plate): 267 ± 23 revertants/plate
- MI ([5]; TA102 -S9, 5 pmol/plate): 1.2
- number of revertants/plate (M ± SD) ([5]; TA102 -S9, 5 pmol/plate): 312 ± 13 revertants/plate
- MI ([5]; TA102 -S9, 50 pmol/plate): 1.4
- number of revertants/plate (M ± SD) ([5]; TA102 -S9, 50 pmol/plate): 347 ± 10 revertants/plate
- MI [5, 16]: 1.3
- number of revertants/plate (M ± SD) [5, 16]: 325 ± 10 revertants/plate
- MI [5, 17]: 1.2
- number of revertants/plate (M ± SD) [5, 17]: 301 ± 16 revertants/plate
- MI [5, 18]: 1.1
- number of revertants/plate (M ± SD) [5, 18]: 284 ± 15 revertants/plate
- TBARs value [6]: 62.48 nmol/g
- MI ([7]; TA100 +S9, 0.5 pmol/plate): 1.2
- number of revertants/plate (M ± SD) ([7]; TA100 +S9, 0.5 pmol/plate): 398 ± 8 revertants/plate
- MI ([7]; TA100 +S9, 5 pmol/plate): 1.2
- number of revertants/plate (M ± SD) ([7]; TA100 +S9, 5 pmol/plate): 386 ± 12 revertants/plate
- MI ([7]; TA100 +S9, 50 pmol/plate): 1.1
- number of revertants/plate (M ± SD) ([7]; TA100 +S9, 50 pmol/plate): 369 ± 12 revertants/plate
- MI [7, 19]: 1.1
- number of revertants/plate (M ± SD) [7, 19]: 366 ± 14 revertants/plate
- MI [7, 20]: 1.1
- number of revertants/plate (M ± SD) [7, 20]: 367 ± 5 revertants/plate
- MI [7, 21]: 1.1
- number of revertants/plate (M ± SD) [7, 21]: 349 ± 8 revertants/plate
- MI [7, 22]: 1.1
- number of revertants/plate (M ± SD) [7, 22]: 358 ± 14 revertants/plate
- MI ([7]; TA100 -S9, 0.5 pmol/plate): 1.0
- number of revertants/plate (M ± SD) ([7]; TA100 -S9, 0.5 pmol/plate): 105 ± 11 revertants/plate
- MI ([7]; TA100 -S9, 5 pmol/plate): 1.0
- number of revertants/plate (M ± SD) ([7]; TA100 -S9, 5 pmol/plate): 104 ± 8 revertants/plate
- MI ([7]; TA100 -S9, 50 pmol/plate): 0.9
- number of revertants/plate (M ± SD) ([7]; TA100 -S9, 50 pmol/plate): 88 ± 8 revertants/plate
- MI [7, 23]: 1.1
- number of revertants/plate (M ± SD) [7, 23]: 113 ± 6 revertants/plate
- MI [7, 24]: 1.0
- number of revertants/plate (M ± SD) [7, 24]: 103 ± 7 revertants/plate
- MI [7, 25]: 1.0
- number of revertants/plate (M ± SD) [7, 25]: 98 ± 7 revertants/plate
- MI [7, 26]: 1.0
- number of revertants/plate (M ± SD) [7, 26]: 97 ± 4 revertants/plate
- cell proliferation in the MCF-7 cells [8]: < 120%
- Ames test outcome (signs of mutagenicity) [9]: signs of mutagenicity
